From ChEMBL document CHEMBL1124534, “Synthesis, mechanism of action, and biological evaluation of mitosenes” (1989)
≈ marks a conversion by molar mass, not a printed value.

How the values were obtained:
A204 = assay: In vitro antitumor activity against A204 rhabdomyosarcoma tumor cell line was determined; format: functional; conditions: Homo sapiens, read-out: ID50 (the source's name)
Procedure, shortened: (§1)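 Cell growth inhibition in vitro measured by the PIT method, with mitomycin C as positive reference.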

L1210 = assay: In vitro antitumor activity against L1210 lymphocytic leukemia tumor cell line was determined; format: functional; conditions: Mus musculus, read-out: ID50 (the source's name)
Procedure, shortened: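 Inhibition of L1210 leukemia colony formation in vitro, with mitomycin C as positive reference.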

Mus musculus [1] = assay: Body wieght treated/body weight untreated controls of compound (12.5 mg/kg) was evaluated in vivo for antitumor activity against MAC 16 in female NMRI mice on day 12; format: functional
Mus musculus [2] = assay: Body wieght treated/body weight untreated controls of compound (12.5 mg/kg) was evaluated in vivo for antitumor activity against MAC 16 in female NMRI mice on day 4; format: functional
Mus musculus [3] = assay: Percentage change in body weight [(day 6 - day 1)/ day 1] for antitumor activity against P388 Leukemia in CD2 mice at fractioned dose treatment of 2.5 mg/kg; format: functional
Procedure, shortened: (§2)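 Mouse P388 leukemia model. Drugs were given intraperitoneally, either as a single injection or once daily for 9 consecutive days (fractioned schedule). Outcomes were median survival time in days, %T/C, and % body weight change.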

Mus musculus [4] = assay: Percentage change in body weight [(day 6 - day 1)/ day 1] for antitumor activity against P388 Leukemia in CD2 mice at fractioned dose treatment of 8 mg/Kg; format: functional; conditions: in the assay text read “single dose treatment” for “fractioned dose treatment”; procedure, shortened: as §2
Mus musculus [5] = assay: Mean relative body weight change of treated / mean relative body weight change of control when compound (6 mg/kg/day) administered to inhibit growth of human tumor xenograft GXF 97 was reported at day 21 in nude mice; format: functional
Procedure, shortened: (§3)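 GXF 97 xenograft grown subcutaneously in nude mice for 24 days, then randomized; ip dosing began 1 day later, given on days 1-4, with 4-5 mice per group. Read-out is mean relative body weight change of treated divided by mean relative body weight change of controls, in %.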

Mus musculus [6] = assay: Percent change in body weight [(day 6 - day 1)/ day 1] when P388 Leukemic CD2 mice were treated with a compound (6 mg/kg); format: functional
Mus musculus [7] = assay: Percentage change in body weight [(day 6 - day 1)/ day 1] for antitumor activity against P388 Leukemia in CD2 mice at fractioned dose treatment of 1.5 mg/Kg; format: functional; procedure, shortened: as §2
Mus musculus [8] = assay: Mean relative body weight change of treated / mean relative body weight change of control when compound (6 mg/kg/day) administered to inhibit growth of human tumor xenograft GXF 97 was reported at day 28 in nude mice; format: functional; procedure, shortened: as §3
Mus musculus [9] = assay: Mean relative body weight change of treated / mean relative body weight change of control when compound (6 mg/kg/day) administered to inhibit growth of human tumor xenograft GXF 97 was reported at day 14 in nude mice; format: functional; procedure, shortened: as §3
Mus musculus [10] = assay: Median survival time in days for antitumor activity against P388 Leukemia in CD2 mice at a single dose treatment of 6 mg/kg; format: functional
Procedure, shortened: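 P388 leukemia-bearing mice were given one intraperitoneal injection. The read-out was median survival time in days, reported alongside %T/C and % body weight change.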

Mus musculus [11] = assay: Median survival time in days for antitumor activity against P388 Leukemia in CD2 mice at fractioned dose treatment of 1.5 mg/Kg; format: functional
Procedure, shortened: (§4)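 P388 leukemia-bearing mice were dosed intraperitoneally once daily for 9 consecutive days (fractioned schedule). The read-out was median survival time in days, reported alongside %T/C and % body weight change.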

Mus musculus [12] = assay: Median survival time in days for antitumor activity against P388 Leukemia in CD2 mice at fractioned dose treatment of 2.5 mg/kg; format: functional; procedure, shortened: as §4
Mus musculus [13] = assay: Percent inhibition of compound (10 mg/Kg) was evaluated in vivo for antitumor activity against MAC 13 in female NMRI mice on day 2; format: functional
Procedure, shortened: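 MAC 13 in female NMRI mice. Drugs were given in arachis oil BP by ip route on day 2 or day 29. % inhibition was derived from treated/untreated control tumor weight (volume); a negative value indicates stimulation.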

Mus musculus [14] = assay: Percent T/C ([…]) for antitumor activity against P388 Leukemia in CD2 mice at a single dose treatment of 6 mg/kg; format: functional
Procedure, shortened: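 P388 leukemia mice given a single intraperitoneal injection. Median survival time (days) and body weight change were recorded. %T/C was derived from the survival of treated versus control mice.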

Mus musculus [15] = assay: Percent T/C ([…]) for antitumor activity against P388 Leukemia in CD2 mice at fractioned dose treatment of 1.5 mg/Kg; format: functional; procedure, shortened: as §2
Mus musculus [16] = assay: Percent T/C ([…]) for antitumor activity against P388 Leukemia in CD2 mice at fractioned dose treatment of 2.5 mg/kg; format: functional; procedure, shortened: as §2
Mus musculus [17] = assay: Percent T/C ([…]) for antitumor activity against P388 Leukemia in CD2 mice at fractioned dose treatment of 8 mg/Kg; format: functional; conditions: in the assay text read “single dose” for “fractioned dose”; procedure, shortened: as §2
Mus musculus [18] = assay: Ability of intraperitoneally administered compound (6 mg/kg/day) to inhibit growth of human tumor xenograft GXF 97 was assessed on day 14 in nude mice; format: functional
Procedure, shortened: (§5)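 GXF 97 human gastric xenograft grown subcutaneously in nude mice for 24 days, then randomized; dosing began 1 day later as ip injections on days 1-4. Groups had 4-5 mice. Tumor length and width were measured. %T/C = median relative tumor size of treated / median relative tumor size of controls.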

Mus musculus [19] = assay: Ability of intraperitoneally administered compound (6 mg/kg/day) to inhibit growth of human tumor xenograft GXF 97 was assessed on day 21 in nude mice; format: functional; procedure, shortened: as §5
Mus musculus [20] = assay: Ability of intraperitoneally administered compound (6 mg/kg/day) to inhibit growth of human tumor xenograft GXF 97 was assessed on day 28 in nude mice; format: functional; procedure, shortened: as §5
Mus musculus [21] = assay: Relative tumor size on day 28 was reported when compound (6 mg/kg/day) administered to inhibit growth of human tumor xenograft GXF 97 in nude mice; format: functional
Procedure, shortened: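 GXF 97 human gastric xenograft grown subcutaneously in nude mice for 24 days, then mice randomized; treatment began 1 day later. Fractioned ip injections on days 1-4, or single iv injection on day 1; 4-5 mice per group. Tumor size from length and width; relative tumor size (% of controls) read at day 28.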

Mus musculus [22] = assay: Compound ((12.5 mg/Kg) was evaluated in vivo for antitumor activity against MAC 16 in female NMRI mice on day 4 and ratio of tumor weight of treated to that of control was determined; format: functional
Mus musculus [23] = assay: Compound (12.5 mg/Kg) was evaluated in vivo for antitumor activity against MAC 16 in female NMRI mice on day 12 and ratio of tumor weight of treated to that of control was determined; format: functional
WiDr = assay: In vitro antitumor activity against WiDr colon carcinoma tumor cell line was determined; format: functional; conditions: Homo sapiens, read-out: ID50 (the source's name); procedure, shortened: as §1
Mus musculus [24] = assay: Median survival time in days for antitumor activity against P388 Leukemia in CD2 mice at single dose treatment of 8 mg/Kg
Mus musculus [25] = assay: Compound (10 mg/Kg) was evaluated in vivo for antitumor activity against MAC 13 in female NMRI mice on day 2 and ratio of tumor weight of treated to that of control was determined

## COC1=C(C)C(=O)c2c(c(COC(C)=O)c3n2CCC3OC(C)=O)C1=O (stereo not drawn)
A204
  IC50: 0.001 µg/mL (≈ 0.00277 µM)
L1210
  IC50: 0.14 µg/mL (≈ 0.387 µM)
Mus musculus [1]
  BW: 78%
Mus musculus [2]
  BW: 105%
Mus musculus [3]
  BWC: 2%
Mus musculus [4]
  BWC: -7.1%
Mus musculus [5]
  BWC: 73.5%
Mus musculus [6]
  BWC: -4.7%
Mus musculus [7]
  BWC: 8.3%
Mus musculus [8]
  BWC: 74.1%
Mus musculus [9]
  BWC: 71%
Mus musculus [10]
  MST: 13 days
Mus musculus [11]
  MST: 15.5 days
Mus musculus [12]
  MST: 16.5 days
Mus musculus [13]
  I: 27%
Mus musculus [14]
  T/C: 118%
Mus musculus [15]
  T/C: 141%
Mus musculus [16]
  T/C: 150%
Mus musculus [17]
  T/C: 82%
Mus musculus [18]
  T/C: 16.8%
Mus musculus [19]
  T/C: 5.9%
Mus musculus [20]
  T/C: 3.9%
Mus musculus [21]
  Relative TS: 26.2%
Mus musculus [22]
  T/C: 102%
Mus musculus [23]
  T/C: 120%
WiDr
  IC50: 0.01 µg/mL (≈ 0.0277 µM)
Mus musculus [24]
  MST: 9 days
Mus musculus [25]
  T/C: 73%
